MIN6 prolif-1 – inducers of MIN6 beta-cell proliferation, primary screen, ATP luminescence, uHTS. MIN6 cells proliferation, ATPlite luminescence, 48 h; cells starved in 0.2% serum; 100% = growth in 10% serum. proliferation, % at 10 µM. actives 0.29% (n = 330,000). AID 2380, 2010;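 active = compounds whose signal lies at least 3.5 SD above the mean of all wells on their plate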;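 also: 0% = DMSO-treated cells in low-serum medium and 100% = 10% serum control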
TMEM16A inh – TMEM16A chloride channel inhibitors, primary screen, cell-based, HTS. normalized B-score (activity score, 25-100; higher = stronger inhibition) at 10 µM. Anoctamin-1 (Mus musculus), Q8BHY3. actives 1.2% (n = 310,000). HEK293 TMEM16A/YFP iodide influx fluorescence, ionomycin;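 active = ratio plate-corrected score three or more library SD toward inhibition, starting fluorescence score within five deviations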;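 also: score derived from kinetic fluorescence span divided by baseline fluorescence per well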
TMEM16A act – TMEM16A chloride channel activators or potentiators, primary screen, cell-based, HTS | HEK293 TMEM16A/YFP-H148Q/I152L, iodide quench fluorescence; hits give low values | B-score at 10 µM | actives 0.3% (n = 340,000) | AID 623877, 2012;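 active = fluorescence-ratio B-score plate-corrected deviation score at least 3 library SD below zero, with starting fluorescence score within 5 deviations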;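 also: channel opened by trigger with iodide after compound preincubation; score built on the fluorescence ratio of max minus min over baseline; more negative score means more quench and so TMEM16A activation or potentiation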
MC4R ag barr – MC4R agonists recruiting beta-arrestin, primary screen, cell-based, luminescence, agonist arm of biased-ligand search; Melanocortin receptor 4 (Homo sapiens), P32245; U2OS MC4R beta-arrestin complementation; percent of melanotan II response, DMSO zero; activation, % at 8.9 µM; actives 0.98% (n = 360,000);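 active = activation above a per-plate cutoff, the mean activation of sample wells on that plate plus 3 SD, cut at about 8% in these data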
Target sequence (P32245 whole entry, looked up): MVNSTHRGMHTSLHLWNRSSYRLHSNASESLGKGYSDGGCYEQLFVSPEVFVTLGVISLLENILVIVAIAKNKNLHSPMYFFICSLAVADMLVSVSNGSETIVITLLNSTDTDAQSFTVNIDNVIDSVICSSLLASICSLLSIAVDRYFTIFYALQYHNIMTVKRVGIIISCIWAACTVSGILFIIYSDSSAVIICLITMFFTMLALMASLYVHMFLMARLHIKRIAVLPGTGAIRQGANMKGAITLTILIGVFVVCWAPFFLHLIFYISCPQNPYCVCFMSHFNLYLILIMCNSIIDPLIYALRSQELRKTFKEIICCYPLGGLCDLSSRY
HTR2A ag – mouse Htr2a agonists via beta-arrestin recruitment, primary screen, cell-based, luminescence; activation, % at 7.6 µM; AID 624169, 2012; actives 0.66% (n = 360,000); CHO-K1 mHTR2A beta-arrestin complementation; percent of 30 µM serotonin response; 5-hydroxytryptamine receptor 2A (Mus musculus), P35363;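 active = activation above a run cutoff, the mean activation of all tested compounds plus 3 SD, cut at about 14% in these data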;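 also: 0% = plate median of compound wells and 100% = 30 µM serotonin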
MC4R antagonist – MC4R antagonists of cAMP signaling, primary screen, cell-based, TR-FRET, antagonist arm of biased-ligand search; MC4R-expressing cells, MTII-stimulated cAMP, LANCE TR-FRET; actives 0.48% (n = 360,000); AID 540295, 2011; inhibition, % at 6.5 µM;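 active = inhibition above its plate's cutoff, the mean of tested wells on that plate plus 3 SD, cut at about 29% in these data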;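 also: 0% = Melanotan II alone and 100% = Melanotan II plus saturating MCL0020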
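Assay system: U2OS-MC4R stable cell line; Also added: Melanotan II; Technique: Eu-cAMP/anti-cAMP TR-FRET, emission 671 nm; Times: 30-min compound, 1-h challenge, 1-h detection, room temperature.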
MIN6 prolif-2 – inducers of beta-cell proliferation in MIN6, confirmation, MIN6 cells, mouse | shares compounds with MIN6 prolif-1 | ATPlite luminescence, 48 h; cells kept in 0.2% serum; scaled between 0.2% and 10% serum | proliferation increase, % at 50 µM | 920 tested, under 10 active | AID 463095, 2010;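 active = proliferation increase above 40% at any of the four tested concentrations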
Active calls of the source: *; i = inactive; x = no result given. A selection: hits, their analogues and other compounds. The true share with any hit is near 3.4%.

SMILES	MIN6 prolif-1	TMEM16A inh	TMEM16A act	MC4R ag barr	HTR2A ag	MC4R antagonist	MIN6 prolif-2
Cc1nc(NC(=O)CSc2nnc(C3CC3)n2C)sc1C	1	i	i	0	-12	1	x
CCOC(=O)C(CC)Sc1nc2c(c(=O)[nH]c(=O)n2C)n1C/C=C(/C)Cl (stereo unspecified)	5.4*	i	i	1	0	-20	-6
COC(=O)c1ccsc1NC(=O)c1ccco1	11*	i	i	-2	6	1	6
CCCCNC(=O)C1C(c2ccc(OC)cc2)=Nc2ccccc2N1C(=O)c1ccncc1 (stereo unspecified)	x	x	x	x	0	x	x
CCn1nc(NC(=O)c2cccs2)c2cc3ccccc3nc21	8.2*	i	i	-2	2	-7	-6
CSc1ccccc1NC(=O)C(C)N(C)CC(=O)N1CCN(Cc2ccccc2)CC1 (stereo unspecified)	x	x	i	1	3	1	x
CC1(C)CC(=O)C=C(c2cccc(O)c2)C1=O	-3	x	i	0	-1	4	x
COC(=O)c1ccc(S(=O)(=O)NCc2cccc(OC)c2)n1C	5.5*	i	i	-1	3	11	0
Cc1cc(NC(=O)c2csc([C@@H]3O[C@H](CO)[C@H](O)[C@H](O)[C@H]3O)n2)n(C)n1	x	x	x	1	-5	4	x
COc1ccccc1CN1CC(C(=O)NCCCc2ccc(F)cc2)CCC1=O (stereo unspecified)	-6	i	i	-1	10	0	x
CCOc1ccc(C2C(C(N)=O)=C(C)Nc3ncnn32)cc1OC (stereo unspecified)	0	i	i	-1	7	2	x
Cc1cccc(C)c1-n1nnnc1C1(C)CCC(=O)N1c1ccc(N2CCOCC2)cc1 (stereo unspecified)	x	x	x	x	-1	x	x
COc1ccc2[nH]c(=O)c(CN(C(=O)c3ccncc3)C(C)(C)C)cc2c1	13*	i	i	-1	-2	0	1
CCN(Cc1ccccc1)C(=O)COc1cc(=O)n(CC)c2ccccc12	0	i	i	-1	-2	-8	x
COc1ccc(CC(=O)NCCS(=O)(=O)N2CCN(c3ccccc3)CC2)cc1	11*	i	i	-1	-1	13	0
COc1ccc2c(Cl)c(C(=O)N/N=C/c3cccnc3)sc2c1	15*	i	i	-2	-7	-9	-2
NC(=O)c1ccsc1NC(=O)COC(=O)c1cccnc1Cl	1	x	i	-1	-2	-3	x
O=C(COC(=O)c1ccc([N+](=O)[O-])s1)c1ccc[nH]1	-6	x	i	-1	1	-4	x
CCC(=O)Nc1c(OC(=O)CC)ccc2c(C)cc(=O)oc12	13*	i	i	0	2	0	2
COc1ccc([N+](=O)[O-])cc1NC(=O)c1ccc(N2C(=O)CCC2=O)cc1	7.8*	i	i	-1	0	13	0
CCc1nc2ccccc2n1CC(O)COc1ccc(NC(C)=O)cc1 (stereo unspecified)	3	i	i	-1	-1	15	x
CCOc1ccc(Nc2nc(C)cc(C)c2C#N)cc1	6.3*	i	i	0	0	-4	2
c1cc(-c2nnc3sc(C4CCCCC4)nn23)ccn1	9.0*	i	i	2	3	7	3
COC(=O)c1ccc(OC)c(OC2CCCC2)c1	6.6*	i	i	2	0	5	3
O=C(Cc1ccccc1)NCCC1=CCCCC1	1	i	i	-2	2	0	x
SMILES	MIN6 prolif-1	TMEM16A inh	TMEM16A act	MC4R ag barr	HTR2A ag	MC4R antagonist	MIN6 prolif-2
Cc1ccccc1-n1c(=O)c2ccccc2n2nnnc12	-2	i	i	-3	3	-1	x
Cc1c([N+](=O)[O-])cc(N2C(=O)C=CC2=O)cc1[N+](=O)[O-]	x	x	i	0	6	23	x
Oc1cccc(Nc2nc(NCC3CCCO3)c3ccccc3n2)c1 (stereo unspecified)	-6	i	x	-1	-1	2	x
O=C(O)c1cc(Nc2cc(Cl)c3nonc3c2[N+](=O)[O-])ccc1O	-2	i	i	-2	-6	-13	x
CCOC(=O)c1ccc(NC(=O)CC2SC3=NCCN3C2=O)cc1 (stereo unspecified)	5.8*	i	i	-1	-4	3	-1
COC(=O)CSc1nnc(-c2ccco2)n1-c1ccc(C)cc1	7.4*	i	i	-1	0	3	2
O=C(Nc1cccc(-c2nc3cccnc3s2)c1)c1cccnc1Cl	-3	i	i	2	2	-1	x
COc1ccccc1OCCSc1nc(C)c(Cc2ccccc2)c(=O)[nH]1	-1	i	x	x	x	x	x
CCOC(=O)c1cccc(N/C=C/C(=O)c2ccc(OC)c(OC)c2)c1	3	i	i	0	5	3	x
Cc1ccc(O)c(C2=NNC(c3ccc(Cl)cc3)C2)c1 (stereo unspecified)	-5	i	i	-2	-6	11	x
CC(=O)Nc1ccc(C(=O)OCCc2ccccc2)cc1	0	i	i	0	-12	8	x
Fc1ccccc1N1CCN(c2ncnc3nc[nH]c23)CC1	11*	i	i	1	0	21	0
O=C(CN(Cc1ccccc1)C(=O)CNS(=O)(=O)c1ccc(Cl)cc1)NCC1CCCO1 (stereo unspecified)	0.0*	i	i	-2	2	2	2
COc1ccc(F)cc1S(=O)(=O)NCc1ccccc1	0.0*	i	i	0	-2	7	0
N#CCc1ccc(Oc2ncccn2)cc1	8.4*	i	i	-1	10	6	0
COCC(C)n1c(SCC(=O)N2CC(=O)Nc3ccccc32)nc2ccccc2c1=O (stereo unspecified)	11*	x	i	0	3	12	1
